We go through four compounds from paper PMC8381683 (Pharmacology Research & Perspectives, 2021).

By AUC(0-t) is commonly meant exposure summed from dosing to a finite time, without extrapolation to infinity. For orientation: Ki means the dissociation constant of the complex between target and ligand, obtained from inhibition or displacement.

Read-outs that look alike come from different tables or passages of the source.

Series [1] deals with extracellular DA in the rat nucleus accumbens. Kind of series: In vivo microdialysis in the rat nucleus accumbens. As to conditions: p.o. The essentials: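 Under chloral hydrate (400 mg/kg i.p.), rats received a stereotaxic guide cannula in nucleus accumbens (AP +1.2 mm from bregma, […], DV −5.8 mm from dura). Recovery ≥5 days, single-housed. In freely moving rats, extracellular DA sampled via a 2-mm microdialysis probe after oral test compound or vehicle (1% methylcellulose in water, 5 ml/kg). n=5–8. ANOVA/Dunnett versus vehicle.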

The next series can be described thus: in vivo. Conditions: male, Swiss, mouse, po, 10 mg/kg.
The next series deals with human DAT (SLC6A3) (Homo sapiens, UniProt Q01959). Kind of series: cell-based.
The target of another series is human SERT (SLC6A4) (Homo sapiens, UniProt P31645). Kind of series: cell-based. Format: cell-based.
Series [2] deals with C57BL/6J mice. Kind of series: Spontaneous locomotor activity in the mouse. In kind it is in vivo. Conditions: p.o.
Series [3] relates to C57BL/6J mice. Kind of series: Food intake in the mouse. In kind it is in vivo. The method in brief:
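C57BL/6J mice (24–26 g) single-housed on a reversed 12 h/12 h cycle, lights off at 9:00 a.m. Test compound given p.o. (vehicle 1% methylcellulose in water, 10 ml/kg) or i.p. 15 min before lights-off. Food consumption recorded at 1:00 p.m., 4 h after lights-off. 8 mice per group.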

The conditions of series [4]: for Brain AUC0-8h / Brain C max / Brain C max (molar): 10 mg/kg, p.o., male Swiss mice; for Brain C max at pharmacologically active doses / Brain C max at pharmacologically active doses (molar): male, Swiss, mouse, in vivo, po.
The test system of another series is male Wistar rats. Kind of series: Behavioral drug sensitization in the rat. In kind it is in vivo. The method in brief:
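Male Wistar rats (240–270 g) habituated 1 h in the test room before each daily session. Dosed p.o. (vehicle 1% methylcellulose, 4 ml/kg) or i.p. (saline) immediately before placement in the same dim (5 lux) 76×76 cm open field. Five sessions between 1 and 5 p.m. on 5 successive days. Locomotion video-tracked for 40 min. n=5–6. ANOVA/Fisher's LSD versus vehicle; paired t test versus day 1.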

The conditions of series [5]: cited from earlier work.
Series [6] deals with DA turnover in the rat striatum. Kind of series: In vivo DA turnover and serotonin biomarkers in the rat striatum.
For series [7], the system named is tele-methylhistamine in the brain of mice. Kind of series: Assay of tele-methylhistamine in the brain of mice. In kind it is in vivo, mouse. As to conditions: 30 and 100 mg/kg, p.o., 90 min after treatment. The essentials:
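Male OF1 mice (22–25 g) fasted 16 h, then dosed orally with test compound or vehicle (1% methylcellulose in water, 10 ml/kg). Killed 90 min later. Brain homogenised in 10 volumes ice-cold 0.4 N perchloric acid and centrifuged 2000 g, 30 min, 4℃. Supernatant stored at −20℃. Tele-methylhistamine measured by enzyme immunoassay.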

In a further series the target is human NET (SLC6A2) (Homo sapiens, UniProt P23975). Kind of series: fluorescence-based neurotransmitter transporter uptake assay, NET. Format: cell-based.
Series [8] concerns the target human H3 histamine receptor (Homo sapiens, UniProt Q9Y5N1). Kind of series: [35S]-GTPγS functional binding assay on the H3 histamine receptor. In kind it is biochemical. (In general: GTPγS resists hydrolysis and so accumulates on activated G proteins.)
Series [9] concerns tele-methylhistamine in the brain of mice. Conditions: cited from earlier work.
Series [10] has as its system C57BL/6J mice. Kind of series: Effect of pitolisant on solriamfetol- or modafinil-induced locomotor activity. Format: in vivo, mouse. As to conditions: pitolisant 20 mg/kg, p.o.
Series [11] has as its system extracellular DA in the rat nucleus accumbens. Conditions: cited from earlier work.
The conditions of series [12]: 10 mg/kg, p.o., male Swiss mice, ref Ligneau et al. 29, cited from earlier work.
The mark [13] stands for this setting: D-amphetamine i.p., dose and time not given.
The mark [14] stands for this setting: 64 mg/kg, i.p., fifth day of repeated administration.

Chain of human SERT (SLC6A4) (P31645 whole entry): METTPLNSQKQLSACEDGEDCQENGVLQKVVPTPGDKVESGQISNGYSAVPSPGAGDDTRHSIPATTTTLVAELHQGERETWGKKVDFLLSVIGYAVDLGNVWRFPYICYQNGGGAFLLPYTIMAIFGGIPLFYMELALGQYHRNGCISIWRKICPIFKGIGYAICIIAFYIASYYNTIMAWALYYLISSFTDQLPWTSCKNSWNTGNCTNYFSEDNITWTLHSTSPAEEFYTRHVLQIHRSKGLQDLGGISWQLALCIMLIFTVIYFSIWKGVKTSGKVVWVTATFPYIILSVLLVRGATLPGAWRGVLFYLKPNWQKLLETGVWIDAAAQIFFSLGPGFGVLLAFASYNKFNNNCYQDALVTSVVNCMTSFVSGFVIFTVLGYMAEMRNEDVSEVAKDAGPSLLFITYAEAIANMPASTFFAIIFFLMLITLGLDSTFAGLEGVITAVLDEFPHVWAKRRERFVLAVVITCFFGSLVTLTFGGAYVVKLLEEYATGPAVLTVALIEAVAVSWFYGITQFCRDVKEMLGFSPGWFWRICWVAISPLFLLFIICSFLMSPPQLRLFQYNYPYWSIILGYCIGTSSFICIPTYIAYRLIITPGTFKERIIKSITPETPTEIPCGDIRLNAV
Chain of human NET (SLC6A2) (P23975 1-628 isoform P23975-2): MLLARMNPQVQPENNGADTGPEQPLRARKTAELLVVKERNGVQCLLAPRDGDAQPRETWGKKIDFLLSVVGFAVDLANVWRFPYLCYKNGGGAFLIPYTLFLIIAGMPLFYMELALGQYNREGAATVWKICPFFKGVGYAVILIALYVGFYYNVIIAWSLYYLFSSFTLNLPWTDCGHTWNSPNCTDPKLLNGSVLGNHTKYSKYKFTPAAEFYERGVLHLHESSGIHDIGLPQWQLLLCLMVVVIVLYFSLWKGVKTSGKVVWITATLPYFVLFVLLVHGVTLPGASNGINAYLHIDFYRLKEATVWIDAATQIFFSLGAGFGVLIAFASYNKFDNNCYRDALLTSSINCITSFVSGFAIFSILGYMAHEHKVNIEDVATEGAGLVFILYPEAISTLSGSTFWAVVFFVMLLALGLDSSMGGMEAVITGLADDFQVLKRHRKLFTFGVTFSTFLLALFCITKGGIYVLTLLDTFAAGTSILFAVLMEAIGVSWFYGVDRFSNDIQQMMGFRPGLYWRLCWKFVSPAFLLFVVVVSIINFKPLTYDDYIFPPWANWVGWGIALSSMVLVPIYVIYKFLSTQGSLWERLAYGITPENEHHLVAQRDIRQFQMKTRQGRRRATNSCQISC
Chain of human DAT (SLC6A3) (Q01959 whole entry): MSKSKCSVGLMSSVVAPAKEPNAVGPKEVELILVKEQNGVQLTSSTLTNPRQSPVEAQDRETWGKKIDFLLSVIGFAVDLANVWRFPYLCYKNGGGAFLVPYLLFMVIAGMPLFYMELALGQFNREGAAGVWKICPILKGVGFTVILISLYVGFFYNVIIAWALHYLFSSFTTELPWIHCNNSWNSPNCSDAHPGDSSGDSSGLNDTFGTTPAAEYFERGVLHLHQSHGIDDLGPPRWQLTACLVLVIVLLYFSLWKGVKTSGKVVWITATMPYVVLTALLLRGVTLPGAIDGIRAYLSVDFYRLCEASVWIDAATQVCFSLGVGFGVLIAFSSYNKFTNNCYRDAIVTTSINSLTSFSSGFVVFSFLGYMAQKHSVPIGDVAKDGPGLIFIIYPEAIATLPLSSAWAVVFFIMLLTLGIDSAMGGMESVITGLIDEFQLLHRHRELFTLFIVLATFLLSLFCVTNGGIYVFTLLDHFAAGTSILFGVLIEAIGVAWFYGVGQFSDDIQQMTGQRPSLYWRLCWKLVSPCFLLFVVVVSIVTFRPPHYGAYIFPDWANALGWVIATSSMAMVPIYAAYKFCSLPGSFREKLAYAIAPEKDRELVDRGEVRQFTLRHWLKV
Chain of human H3 histamine receptor (Q9Y5N1 whole entry): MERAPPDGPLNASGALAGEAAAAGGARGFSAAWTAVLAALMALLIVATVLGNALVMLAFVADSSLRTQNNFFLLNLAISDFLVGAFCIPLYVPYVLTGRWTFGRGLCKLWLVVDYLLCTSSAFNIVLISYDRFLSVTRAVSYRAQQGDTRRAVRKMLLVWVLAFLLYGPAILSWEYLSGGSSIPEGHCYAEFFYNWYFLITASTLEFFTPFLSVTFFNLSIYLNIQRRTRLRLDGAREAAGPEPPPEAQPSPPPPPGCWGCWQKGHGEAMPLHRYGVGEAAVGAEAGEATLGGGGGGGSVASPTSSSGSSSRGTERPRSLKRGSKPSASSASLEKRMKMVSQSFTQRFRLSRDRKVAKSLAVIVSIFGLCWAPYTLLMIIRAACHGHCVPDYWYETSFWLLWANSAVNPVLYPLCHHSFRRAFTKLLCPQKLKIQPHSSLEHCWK

On to `NC(=O)OC[C@H](N)Cc1ccccc1` [Solriamfetol], for which the “effect on extracellular levels of DA in the nucleus accumbens” value in [1] (30 mg/kg) is recorded as “no effects”. In series [1] (100 mg/kg, 30 min after administration), the “increase of extracellular levels of DA in the nucleus accumbens” value was “+138 % of basal levels”. For the same compound, the “AUC of extracellular DA (% basal dopamine level), enhancement” value in [1] (100 mg/kg, 90 min (1.5 h) post-administration period) is on record as 123%. In “in vivo”, this compound gave an AUC(0-t) of 1150 ng·h/mL and a Kp of 9.6. This compound also came in with a Ki at human DAT (SLC6A3) of 2.4 µM. Further, at human SERT (SLC6A4), the Ki was above 10 µM. The “hSERT Ki” value at human SERT (SLC6A4) (HEK293 cells expressing human SERT, Ki from IC50 by Cheng-Prusoff) was “inactive”. The “effect on cumulative locomotor activity over 5.5 h post-dosing” value with C57BL/6J mice [2] (30 mg/kg) is recorded as “no effect”. In the series on C57BL/6J mice [3] (30 mg/kg, p.o.), the “inhibition of food intake (4 h)” value was determined as 25%. Moreover, the “inhibition of food intake (4 h)” value in the series on C57BL/6J mice [3] (100 mg/kg, p.o.) came to 40%. In addition, in [4], the “Brain AUC0-8h” value is reported as 10 990 ng/g × h, the “Brain C max” value is 3935 ± 452 ng/g, the “Brain C max (molar)” value is 20 µM and the “Brain C max at pharmacologically active doses” value is 12 000-40 000. Besides, in series [4], the “Brain C max at pharmacologically active doses (molar)” value is on record as 60–200 µM. Further, the “locomotor effect in rats” value with male Wistar rats (60 mg/kg, p.o., over the 5-day repeated administration period) was “no significant locomotion effect”. Moreover, in the series with male Wistar rats (100 mg/kg, p.o., acute), the “locomotor effect in rats” value is on record as “no acute effects”. Moreover, in the series on male Wistar rats (100 mg/kg, p.o., day 5), the “increase of rat locomotor activity versus controls” value is given as 185% and the “increase of rat locomotor activity versus same treated rats at day 1” value is listed as 106%. The “plasma exposure (C max) in human at therapeutic dose” value in [5] (at 150 mg) is on record as ~ 820 ng/ml. In series [6] (30 mg/kg, p.o., 60 min), the “change of DOPAC in the rat striatum” value was −11% and the “effect on DOPAC/DA ratio relative to that of D-amphetamine (2 mg/kg, i.p.)” value is listed as “about 50%”. In series [6] (30 mg/kg, p.o., 60 min, not significant), the “change of DA in the rat striatum” value was “+4%”. Moreover, the “decrease in the DOPAC/DA ratio in the rat striatum” value in [6] (30 mg/kg, p.o., 60 min after the dose) is 14%. Further, the “effect on 5-HIAA/5-HT ratio in the rat striatum” value in [6] (3 and 30 mg/kg, p.o., 60 min after dosage) is reported as “No effect”. The “effect on tele-methylhistamine levels in the brain of mice” value in series [7] was “no significant effect”. In addition, the “effect on tele-methylhistamine levels in the brain of mice” value in [7] (listed as solriamfetol) was “no effect”. On human NET (SLC6A2), this compound gave an inhibition constant Ki of 4.8 µM. In [8], the Kb was above 10 µM.

As to `C[C@H](N)Cc1ccccc1` [D‐amphetamine], the “decrease in food consumption compared with controls (4 h)” value in the series on C57BL/6J mice [3] (3 mg/kg, i.p.) amounted to 56%. Also, in series [6] (setting [13]), the “change of DA in the rat striatum” value is recorded as “+25%” and the “change of DOPAC in the rat striatum” value is −15%.

On to `NC(=O)C[S+]([O-])C(c1ccccc1)c1ccccc1` (stereo not drawn) [Modafinil], for which, in “in vivo”, the AUC(0-t) is 2160 ng·h/mL and the Kp worked out at 1.1. In addition, the “potency in enhancing brain tele-methylhistamine level compared with pitolisant” value in series [9] (mice) is “less potent”. Besides, in the series with C57BL/6J mice [3] (64 mg/kg, p.o.), the “reduction in food intake (4 h)” value is listed as 40%. Moreover, the “reduction in food intake (4 h)” value with C57BL/6J mice [3] (96 mg/kg, p.o.) came to 76%. In the series with C57BL/6J mice [3] (128 mg/kg, p.o.), the “reduction in food intake (4 h)” value is on record as 96%. In addition, in [4], the “Brain AUC0-8h” value was 2298 ng·h/g, the “Brain C max” value is on record as 965 ± 156 ng/g, the “Brain C max (molar)” value is recorded as 3.5 µM and the “Brain C max at pharmacologically active doses” value is on record as 6000-12 000. In addition, the “Brain C max at pharmacologically active doses (molar)” value in series [4] is 22–45 µM. Besides, in the series on male Wistar rats (64 mg/kg, i.p., acute administration (day 1)), the “increase of rat locomotor activity versus controls” value was “+145%”. Also, in the series with male Wistar rats (setting [14]), the “increase of rat locomotor activity versus control rats” value was 419% and the “increase of rat locomotor activity versus same treated rats at day 1” value came out at 53%. At human NET (SLC6A2), this compound returned a Ki above 10 µM. Besides, on human NET (SLC6A2) (CHO cells expressing human NET, Ki from IC50 by Cheng-Prusoff), the “hNET Ki” value is “inactive”. In series [8], the Kb was above 10 µM.

In the case of `Cl.Clc1ccc(CCCOCCCN2CCCCC2)cc1` [Pitolisant, 1‐{3‐[3‐(4‐Chlorophenyl)propoxy]propyl}piperidine, hydrochloride], the “ED50, enhancement of brain tele-methylhistamine level” value in series [9] (p.o., in mice) was 1.6 mg/kg. The compound further displayed an inhibition constant (Ki) on human DAT (SLC6A3) of 4.1 µM. In addition, at human SERT (SLC6A4), the inhibitory constant (Ki) amounted to 5.79 µM. For the same compound, the “effect on cumulative locomotor activity over 5.5 h post-dosing” value with C57BL/6J mice [2] (10 and 20 mg/kg) is reported as “no significant effect”. For the same compound, the “effect on food intake during the initial 4 h of the night phase” value in the series on C57BL/6J mice [3] (10 and 20 mg/kg, p.o.) is “did not modify”. Moreover, in [4], the “Brain C max at pharmacologically active doses” value is recorded as 10 000-20 000 and the “Brain C max at pharmacologically active doses (molar)” value was 35–70 µM. In the series on C57BL/6J mice [10] (modafinil 64 mg/kg), the “reduction of modafinil-induced hyperlocomotion” value amounted to 58%. In the series with C57BL/6J mice [10] (modafinil 128 mg/kg), the “effect on modafinil-induced hyperlocomotion” value is on record as “not further reduced”. For the same compound, the “effect on solriamfetol-induced hyperlocomotion” value with C57BL/6J mice [10] (solriamfetol 30 mg/kg) was “fully normalized”. Moreover, the “reduction of solriamfetol-induced hyperlocomotion” value in the series with C57BL/6J mice [10] (solriamfetol 100 mg/kg) was 68%. Further, in series [11], the “effect on levels of extracellular DA in the rat nucleus accumbens” value is “no effect”. Moreover, the “locomotor effect in rats” value in the series on male Wistar rats (10 mg/kg, i.p., acute or after 5-day-repeated administrations) is given as “no hyperlocomotion effects”. For the same compound, the “plasma exposure (C max) in human at therapeutic dose” value in series [5] (at 40 mg) is recorded as ~ 36 ng/ml. The compound further had a Ki on human NET (SLC6A2) of 2.5 µM. Further, the “Brain/plasma AUC ratio” value in series [12] (AUC0-8h) is on record as 23.5. Moreover, in series [12], the “Brain AUC0-8h” value is 34 686 ng/g × h, the “Brain C max (molar)” value is 35 µM, the “Brain T max” value was 30 min and the “Plasma AUC0-8h” value was 1475 ng·h/mL. In addition, in [12], the “Plasma C max” value was 441 ± 69 ng/mL and the “Plasma T max” value was 30 min.
